# Assay results: publication PMC4258470 (Journal of molecular biology, 2014)
# Assays:
# [1] = target: T1, TAZ2 domain of CBP (residues 1764–1855) (Mus musculus, UniProt P45481); test: Fluorescence anisotropy, competition with ppE7; format: binding; conditions: phosphorylated vs non-phosphorylated (Table 1)
# T1 sequence (P45481 1764-1855): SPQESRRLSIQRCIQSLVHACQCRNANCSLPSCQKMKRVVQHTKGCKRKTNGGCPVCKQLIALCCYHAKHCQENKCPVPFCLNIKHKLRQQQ
# [2] = target: T1, TAZ2 domain of CBP (residues 1764–1855); test: 1H-15N HSQC NMR titration of 15N-TAZ2; format: binding; conditions: TAZ2 vs TAZ1 of CBP; fluorescence and NMR
# [3] = test system: TAZ2 domain of CBP with pRb-AB; test: 1H-15N HSQC NMR of 15N-TAZ2 with E7; format: binding, mouse; conditions: 15N-TAZ2:E7:pRb-AB 1:0.25:1; NMR buffer pH 6.8
# [4] = test system: pRb acetylation in BJ cells; test: In-cell pRb acetylation assay; format: cell-based, human; conditions: retroviral transduction, vs control vector (BP)
# Outline: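 Human BJ foreskin fibroblasts (DMEM, 10% calf serum) stably transduced with LXSN control vector or E7 retrovirus and selected in 600 μg/ml G418. Lysed by sonication in NETN containing butyrate, TSA, phosphatase and protease inhibitors. Anti-pRb IP from 0.8–1.0 mg extract, SDS-PAGE, blots probed for acetyl-lysine and pRb, ECL. Background-corrected AcK/pRb band ratio normalised to vector, mean of two independent experiments.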
# pRb in BJ cells = test: pRb level by Western blot, BJ cells; format: cell-based, human; conditions: retroviral transduction, vs control vector (BP); lysates and IP
# Outline: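 Human BJ fibroblasts (DMEM, 10% calf serum) retrovirally transduced with LXSN control vector or E7 and G418-selected (600 μg/ml). Sonicated in NETN buffer with phosphatase, deacetylase and protease inhibitors. Both lysates and anti-pRb immunoprecipitates (0.8–1.0 mg extract) resolved on 7–8% SDS-PAGE and Western blotted with anti-pRb, ECL detection.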
# [5] = test system: pRb acetylation in MEF cells; test: In-cell pRb acetylation assay, MEF cells; format: cell-based, mouse; conditions: for pRb acetylation, MEF cells before Cre treatment: floxed CBP/p300 MEF, prior to Cre
# Outline: (§1)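 Primary mouse embryonic fibroblasts homozygous for floxed CBP and p300 alleles, grown in DMEM with 10% calf serum, stably transduced with LXSN-E7 retrovirus and selected in 600 μg/ml G418. Lysed in NETN with inhibitors. pRb immunoprecipitated from 0.8–1.0 mg extract, 7–8% SDS-PAGE, PVDF blots probed with anti-pRb or anti-acetyl-lysine, ECL.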
# pRb in MEF cells = test: pRb level by Western blot, MEF cells; format: cell-based, mouse; conditions: floxed CBP/p300 MEF, prior to Cre
# Outline: as §1
# p300 TAZ1 domain = conditions: read-out: affinity measured by sedimentation equilibrium for p300 TAZ1; 4°C; cited from earlier work
# [6] = test system: p53 transcriptional activity; conditions: in cells; cited from earlier work
# [7] = test system: N-terminal region of p300, encompassing the TAZ1 (or CH1) domain; conditions: buffer containing 2.5 mM EDTA; cited from earlier work
# p130 = conditions: in vitro; cited from earlier work
# cellular transformation = conditions: epithelial cells, E7 alone; cited from earlier work
# [8] = test system: HPV E2 transcriptional activity; conditions: cited from earlier work
# TAZ2 domain of CBP = test: In vitro GB1 pulldown, TAZ2; format: binding, mouse; conditions: H6GB1 alone as negative control; legend refers to TAZ1 and TAZ2
# pocket domain of pRb = conditions: read-out: Kd for pRb; pRb pocket domain (pRb-AB); cited from earlier work
substance,measurement,setting,value
"16-E7(1-51): construct containing the disordered CR1 and CR2 domains, residues M1-H51, of HPV16 E7",enhancement of binding to TAZ2 by CKII phosphorylation of Ser31 and Ser32,[1],3 -fold
same,tighter binding to TAZ2 than to TAZ1,[2],~ 1000 -fold
same,ternary complex (TAZ2:E7:pRb-AB) formation by NMR,[3],unable to support ternary complex formation
same,"pRb acetylation, BJ cells",[4],comparable to control cells
same,"pRb level, BJ cells",pRb in BJ cells,comparable to control cells
"E7(1-98): full length high-risk HPV16 E7 (residues 1-98), homodimer","pRb acetylation, BJ cells",[4]; listed as E7,increased levels of acetylation
same,"pRb acetylation, BJ cells",[4]; listed as full-length E7,enhanced
same,"pRb acetylation, BJ cells",[4]; listed as full-length HPV16 E7,Enhanced acetylation of pRb
same,"pRb level, BJ cells",pRb in BJ cells,decreased levels of pRb
same,"E7-induced pRb acetylation, MEF cells lacking CBP/p300","[5]; Cre-treated MEF cells, listed as full-length HPV16 E7",acetylation levels were substantially decreased in CBP/p300^−/− cells
same,"pRb acetylation, MEF cells before Cre treatment",[5]; listed as E7,increased levels of pRb acetylation
same,"pRb acetylation, MEF cells before Cre treatment",[5]; listed as full-length HPV16 E7,Enhanced acetylation of pRb
same,"pRb level, MEF cells before Cre treatment",pRb in MEF cells,significantly decreased levels of pRb
same,Kd,p300 TAZ1 domain,900 to 3500 nM
same,inhibition of p53 transcriptional activity,[6],inhibit p53 transcriptional activity in cells
same,interaction with p300 regions in GST pulldown,[7],"interacts most strongly with the N-terminal region of p300, encompassing the TAZ1 (or CH1) domain"
same,enhancement of p300-mediated acetylation of p130,p130,enhances p300-mediated acetylation of the retinoblastoma protein family member p130
same,transformation and immortalization,cellular transformation,"sufficient to transform and immortalize epithelial cells, albeit with lower efficiency"
same,repression of HPV E2 transcriptional activity,[8],represses HPV E2 transcriptional activity
"STAT1(710-750): STAT1 residues 710-750, positive control (SEVHPSRLQTTDNLLPMSPEEFDEVSRIVGSVEFDSMMNTV)",pulldown signal vs H6GB1 background,TAZ2 domain of CBP,bind significantly above the background signal
"p53(13-61): p53 residues 13-61, positive control",pulldown signal vs H6GB1 background,TAZ2 domain of CBP,bind significantly above the background signal
pp16-E7(1-51): HPV16 E7(1-51) phosphorylated by casein kinase II (CKII) at serines 31 and 32,Kd,pocket domain of pRb,2 nM
